In experiment [1] the test system is Listeria monocytogenes. The experiment is described as follows: Antimicrobial activity against Listeria monocytogenes ATCC 19111 assessed as growth inhibition rate at 10.36 mg/l after 72 hr by spectrophotometry. Format: functional. The conditions noted are these: ATCC 19111, 72 h, read-out: GI. An outline of the steps:
(§1)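 L. monocytogenes was grown at 30 °C in tryptic soy broth, subcultured for 18 h, and exposed to pure volatile compounds (>95% purity). Growth was followed by Bioscreen C optical density every 24 h for 72 h against a 10% Tween 80 control.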

Experiment [2] relates to Salmonella typhimurium. The experiment is described as follows: Antimicrobial activity against Salmonella enterica subsp. enterica serovar Typhimurium ATCC 14028 assessed as growth inhibition rate at 10.36 mg/l after 72 hr by spectrophotometry. In kind it is functional. The conditions noted are these: ATCC 14028, 72 h, read-out: GI. An outline of the steps: (§2)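 Salmonella Typhimurium ATCC 14028 grown in nutrient broth at 30 °C, precultured 24 h, then subcultured 1:100 for 18 h before testing. Single volatile compounds (>95% pure) were added. OD was read every 24 h over 72 h in a Bioscreen C, with 10% Tween 80 as the comparison control.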

The subject of experiment [3] is Bacillus cereus. The experiment is described as follows: Antimicrobial activity against Bacillus cereus ATCC 11778 assessed as growth inhibition rate at 10.36 mg/l after 72 hr by spectrophotometry. In kind it is functional. Particulars: ATCC 11778, 72 h, read-out: GI. Summed up:
(§3)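 Pure volatile compounds (purity >95%; one at 90%) were tested against B. cereus ATCC 11778. The strain was grown at 30 °C in nutrient broth for 24 h, then subcultured for 18 h. Optical density was read in a Bioscreen C every 24 h for 72 h, with 10% Tween 80 as the control.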

Experiment [4] concerns Vibrio parahaemolyticus. The experiment is described as follows: Antimicrobial activity against Vibrio parahaemolyticus ATCC 33844 assessed as growth inhibition rate at 10.36 mg/l after 72 hr by spectrophotometry. In kind it is functional. Particulars: ATCC 33844, 72 h, read-out: GI.
Experiment [5] deals with Staphylococcus aureus. In words: Antimicrobial activity against Staphylococcus aureus ATCC 25923 assessed as growth inhibition rate at 10.36 mg/l after 72 hr by spectrophotometry. In kind it is functional. Particulars: ATCC 25923, 72 h, read-out: GI.
In experiment [6] the test system is Escherichia coli. In words: Antimicrobial activity against Escherichia coli O157:H7 ATCC 43894 assessed as growth inhibition rate at 10.36 mg/l after 72 hr by spectrophotometry. In kind it is functional. Particulars: O157:H7 ATCC 43894, 72 h, read-out: GI.
The subject of experiment [7] is Listeria monocytogenes. The experiment is described as follows: Antimicrobial activity against Listeria monocytogenes ATCC 19111 assessed as growth inhibition rate at 16.8 mg/l after 72 hr by spectrophotometry. Format: functional. The conditions noted are these: ATCC 19111, 72 h, read-out: GI. Summed up:
as §1

For experiment [8], the system named is Escherichia coli. In words: Antimicrobial activity against Escherichia coli O157:H7 ATCC 43894 assessed as growth inhibition rate at 16.8 mg/l after 72 hr by spectrophotometry. Format: functional. Particulars: O157:H7 ATCC 43894, 72 h, read-out: GI.
Experiment [9] relates to Vibrio parahaemolyticus. The experiment is described as follows: Antimicrobial activity against Vibrio parahaemolyticus ATCC 33844 assessed as growth inhibition rate at 16.8 mg/l after 72 hr by spectrophotometry. In kind it is functional. The conditions noted are these: ATCC 33844, 72 h, read-out: GI.
The test system of experiment [10] is Staphylococcus aureus. In words: Antimicrobial activity against Staphylococcus aureus ATCC 25923 assessed as growth inhibition rate at 16.8 mg/l after 72 hr by spectrophotometry. In kind it is functional. The conditions noted are these: ATCC 25923, 72 h, read-out: GI.
In experiment [11] the test system is Bacillus cereus. In words: Antimicrobial activity against Bacillus cereus ATCC 11778 assessed as growth inhibition rate at 16.8 mg/l after 72 hr by spectrophotometry. Format: functional. Particulars: ATCC 11778, 72 h, read-out: GI. Summed up: as §3
Experiment [12] relates to Salmonella typhimurium. In words: Antimicrobial activity against Salmonella enterica subsp. enterica serovar Typhimurium ATCC 14028 assessed as growth inhibition rate at 16.8 mg/l after 72 hr by spectrophotometry. The conditions noted are these: ATCC 14028, 72 h, read-out: GI. Format: functional. Summed up: as §2
In experiment [13] the test system is Vibrio parahaemolyticus. In words: Antimicrobial activity against Vibrio parahaemolyticus ATCC 33844 assessed as growth inhibition rate at 1.84 mg/l after 72 hr by spectrophotometry. In kind it is functional. Particulars: ATCC 33844, 72 h, read-out: GI.
Experiment [14] concerns Salmonella typhimurium. In words: Antimicrobial activity against Salmonella enterica subsp. enterica serovar Typhimurium ATCC 14028 assessed as growth inhibition rate at 1.84 mg/l after 72 hr by spectrophotometry. Format: functional. The conditions noted are these: ATCC 14028, 72 h, read-out: GI. An outline of the steps: as §2
For experiment [15], the system named is Listeria monocytogenes. The experiment is described as follows: Antimicrobial activity against Listeria monocytogenes ATCC 19111 assessed as growth inhibition rate at 1.84 mg/l after 72 hr by spectrophotometry. In kind it is functional. The conditions noted are these: ATCC 19111, 72 h, read-out: GI. An outline of the steps: as §1
For experiment [16], the system named is Bacillus cereus. In words: Antimicrobial activity against Bacillus cereus ATCC 11778 assessed as growth inhibition rate at 1.84 mg/l after 72 hr by spectrophotometry. Format: functional. The conditions noted are these: ATCC 11778, 72 h, read-out: GI. Summed up:
as §3

For experiment [17], the system named is Escherichia coli. The experiment is described as follows: Antimicrobial activity against Escherichia coli O157:H7 ATCC 43894 assessed as growth inhibition rate at 1.84 mg/l after 72 hr by spectrophotometry. Particulars: O157:H7 ATCC 43894, 72 h, read-out: GI. In kind it is functional.
For experiment [18], the system named is Staphylococcus aureus. The experiment is described as follows: Antimicrobial activity against Staphylococcus aureus ATCC 25923 assessed as growth inhibition rate at 1.84 mg/l after 72 hr by spectrophotometry. Format: functional. The conditions noted are these: ATCC 25923, 72 h, read-out: GI.
Experiment [19] concerns Listeria monocytogenes. The experiment is described as follows: microbe, parasite or virus in culture. Particulars: ATCC 19111, 72 h, read-out: GI.
Experiment [20] concerns Vibrio parahaemolyticus. In words: microbe, parasite or virus in culture. Particulars: ATCC 33844, 72 h, read-out: GI.
Experiment [21] deals with Salmonella typhimurium. In words: microbe, parasite or virus in culture. The conditions noted are these: Salmonella enterica, ATCC 14028, 72 h, read-out: GI.
The test system of experiment [22] is Bacillus cereus. In words: microbe, parasite or virus in culture. The conditions noted are these: ATCC 11778, 72 h, read-out: GI.
Experiment [23] relates to Escherichia coli. The experiment is described as follows: microbe, parasite or virus in culture. Particulars: O157:H7 ATCC 43894, 72 h, read-out: GI.
Experiment [24] has as its system Staphylococcus aureus. The experiment is described as follows: microbe, parasite or virus in culture. Particulars: ATCC 25923, 72 h, read-out: GI.
Experiment [25] has as its system Escherichia coli. The experiment is described as follows: Antimicrobial activity against Escherichia coli O157:H7 ATCC 43894 assessed as growth inhibition rate at 1.96 mg/l after 72 hr by spectrophotometry. Format: functional. Particulars: O157:H7 ATCC 43894, 72 h, read-out: GI.
In experiment [26] the test system is Listeria monocytogenes. In words: Antimicrobial activity against Listeria monocytogenes ATCC 19111 assessed as growth inhibition rate at 1.96 mg/l after 72 hr by spectrophotometry. Format: functional. The conditions noted are these: ATCC 19111, 72 h, read-out: GI. Summed up: (§4)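 Authentic volatiles (>95% purity; 2,4-heptadienal 90%) tested against 18 h subcultures. Growth media: E. coli O157:H7 and S. aureus in tryptic soy broth at 37 °C; L. monocytogenes in tryptic soy broth at 30 °C; V. parahaemolyticus in tryptic soy broth + 3% NaCl at 37 °C; S. typhimurium in nutrient broth at 30 °C. Bioscreen C OD every 24 h for 72 h versus 10% Tween 80 control.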

Experiment [27] deals with Bacillus cereus. The experiment is described as follows: Antimicrobial activity against Bacillus cereus ATCC 11778 assessed as growth inhibition rate at 1.96 mg/l after 72 hr by spectrophotometry. Format: functional. Particulars: ATCC 11778, 72 h, read-out: GI. Summed up: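 Pure volatile compounds (>95% purity; 2,4-heptadienal 90%) identified in the leaf extract were tested against B. cereus ATCC 11778 in nutrient broth at 30 °C. The inoculum was grown 24 h, then subcultured (0.1 mL into 9.9 mL) for 18 h. Optical density was read in a Bioscreen C every 24 h for 72 h against a 10% Tween 80 control.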

Experiment [28] has as its system Staphylococcus aureus. The experiment is described as follows: Antimicrobial activity against Staphylococcus aureus ATCC 25923 assessed as growth inhibition rate at 1.96 mg/l after 72 hr by spectrophotometry. Format: functional. Particulars: ATCC 25923, 72 h, read-out: GI. An outline of the steps: as §4
Experiment [29] concerns Vibrio parahaemolyticus. In words: Antimicrobial activity against Vibrio parahaemolyticus ATCC 33844 assessed as growth inhibition rate at 1.96 mg/l after 72 hr by spectrophotometry. Format: functional. Particulars: ATCC 33844, 72 h, read-out: GI. An outline of the steps:
as §4

Here are results for five compounds from ChEMBL document CHEMBL3046951, “Volatile constituents from the leaves of Callicarpa japonica Thunb. and their antibacterial activities” (2004).

`CC/C=C\CO` [CIS-2-PENTEN-1-OL]: the inhibition of growth at 10.36 µg/mL in [1] was determined as 0%; in experiment [2], 9.4%; in [3] it was 20.4%; in experiment [4] it was 10.5%; in experiment [5], 8.1%; in experiment [6], 21.9%.

In the case of `CCCCCC=O` [HEXANAL], the inhibition of growth at 16.8 µg/mL turned out to be 14.4% in experiment [7]; 41.5% in [8]; 57.8% in [9]; 11.3% in experiment [10]; 19.3% in experiment [11]; 39.1% in experiment [12].

Consider `CC/C=C/C=O` [PENTENAL], for which the inhibition of growth at 1.84 µg/mL was found to be 40.7% in [13]; 39.6% in experiment [14]; 16.9% in [15]; 27.4% in [16]; 11% in experiment [17]; 12.2% in experiment [18].

Turning to `CCCO` [PROPANOL], the inhibition of growth at 1.76 µg/mL in experiment [19] was 0%; in experiment [20], 0%; in experiment [21] it was 2.6%; in experiment [22], 0%; in experiment [23], 0%; in experiment [24] it was 6.1%.

With `Cc1ccccc1` [TOLUENE], the inhibition of growth at 1.96 µg/mL in experiment [25] is 0%; in experiment [26] it was 0%; in experiment [27] it was 0%; in experiment [28] it was 1.8%; in [29], 1.6%.
